Series [1] in a line: Antiproliferative activity against human PBMC assessed as reduction in cell viability after 70 hrs by Quanti-blue assay. Format: cell-based. The procedure, abridged: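 QB fluorescence viability assay; hPBMCs purified by density centrifugation from purchased human blood, stored frozen, resuspended in RPMI-1640 with 10% heat-inactivated FBS, HEPES, pyruvate, non-essential amino acids and BME; seeded at 10^6 cells/mL. Compounds at 50 μM, 70 h plus 2 h with detection reagent; λex 530/λem 590 nm. Three independent repeats.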

Series [2] relates to MDA-MB-231. The series is described as follows: Antiproliferative activity against human MDA-MB-231 cells assessed as reduction in cell viability after 72 hrs by MTS-PMS assay. It is filed as functional. To be noted: MDA-MB-231, 72 h. Put shortly:
(§1)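 MTS-PMS viability test. Cells were seeded at 3,000/well and left 24 h at 37 °C, 5% CO2, then exposed to compound for 72 h. Screening was at 50 μM for HCT116 and MCF-7 and […], with final DMSO ≤1%. MTS:PMS was mixed 20:1, added for 3 h, and absorbance read at 490 nm. At least two independent runs were done, each in triplicate.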
(Tetrazolium assays rely on reduction of a dye to a coloured formazan, in cell work by metabolically active cells.)

The target in series [3] is Histone deacetylase 2 (Homo sapiens, UniProt Q92769). The series is described as follows: Inhibition of full length recombinant human HDAC2 expressed in baculovirus expression system using fluorogenic peptide RHKK(Ac) as substrate by fluorescence assay.
Histone deacetylase 2, sequence (Q92769 whole entry): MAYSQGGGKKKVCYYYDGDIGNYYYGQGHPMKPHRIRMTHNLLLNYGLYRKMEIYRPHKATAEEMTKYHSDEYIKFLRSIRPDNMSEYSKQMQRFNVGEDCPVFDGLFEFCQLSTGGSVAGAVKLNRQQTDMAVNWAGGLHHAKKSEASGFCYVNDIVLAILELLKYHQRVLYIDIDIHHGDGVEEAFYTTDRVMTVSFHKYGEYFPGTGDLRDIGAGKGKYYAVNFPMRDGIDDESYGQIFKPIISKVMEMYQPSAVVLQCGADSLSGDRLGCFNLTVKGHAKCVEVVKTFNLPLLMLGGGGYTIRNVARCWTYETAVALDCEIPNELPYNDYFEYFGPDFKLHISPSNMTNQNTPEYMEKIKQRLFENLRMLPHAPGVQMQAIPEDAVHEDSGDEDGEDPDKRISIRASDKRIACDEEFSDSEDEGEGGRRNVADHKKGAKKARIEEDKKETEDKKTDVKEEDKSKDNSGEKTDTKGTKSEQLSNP
In series [4] the test system is MCF7. The series is described as follows: Antiproliferative activity against human MCF7 cells assessed as reduction in cell viability after 72 hrs by MTS-PMS assay. To be noted: MCF7, 72 h.
For series [5], the system named is HuT78. The series is described as follows: Antiproliferative activity against human HUT78 cells assessed as reduction in cell viability after 70 hrs by Quanti-blue assay. Format: functional. To be noted: Homo sapiens, HuT78, 70 h. Put shortly:
(§2)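 Quanti-Blue viability kit. HuT-78 and Molt-4 cells were grown in RPMI-1640 and seeded at 10^5 cells/mL. Compounds were screened at 50 μM for 70 h, with detection reagent present for the final 2 h. Fluorescence was read at ex 530/em 590 nm. IC50 from dose-response came from linear regression. Three independent runs.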

Series [6] concerns MOLT-4. The series is described as follows: Antiproliferative activity against human MOLT4 cells assessed as reduction in cell viability after 70 hrs by Quanti-blue assay. Format: functional. To be noted: Homo sapiens, MOLT-4, 70 h. Put shortly:
as §2

The nature of series [7]: Immunomodulatory activity in human TALL-104 cells assessed as effect on degranulation by measuring augmentation of CD3-stimulated anti-LAMP fluorescence at 100 uM preincubated for 30 mins followed by anti-LAMP addition and incubated for 50 mins in the dark by flow cytometric analysis relative to control. It is filed as functional.
For series [8], the system named is HCT-116. The series is described as follows: Antiproliferative activity against human HCT116 cells assessed as reduction in cell viability after 72 hrs by MTS-PMS assay. To be noted: Homo sapiens, HCT-116, 72 h. Format: functional. Put shortly:
as §1

The record followed here is ChEMBL document CHEMBL4428107 (Bioorg Med Chem, 2016).

SMILES strings stand for the structures. A value given as a limit tells only on which side of the number the result lay.

For the compound `CCOC(=O)NCCCC(=O)Nc1ccc(O[Si](C)(C)C(C)(C)C)cc1`, the GI50 (usually the concentration at which growth is held to half of that of the control) at 70 h in series [1] is more than 50 µM. The 50% growth inhibitory concentration (GI50) in series [2] is more than 50 µM; in series [4], 13.8 µM; in series [5], more than 50 µM; in series [6] it was more than 50 µM; in series [8], more than 50 µM. The IC50 – broadly, the concentration that gives 50% inhibition – in series [3] is more than 1 µM. For the same compound, the Activity in series [7] was 171%.

Consider `CCCCOC(=O)NCCCC(=O)NCCc1ccccc1`, for which, in series [1], the GI50 at 70 h is more than 50 µM. The 50% growth inhibitory concentration (GI50) in series [2], in series [4], in series [5], in series [6] and in series [8] was more than 50 µM each time. The concentration for half-maximal inhibition (IC50) in series [3] is more than 1 µM. Further, the Activity in series [7] is 101%.

`CCOC(=O)NCCc1ccccc1`: the 50% growth inhibitory concentration (GI50) at 70 h in series [1] is more than 50 µM. Further, the concentration for 50% growth inhibition (GI50) in series [2], in series [4], in series [5], in series [6] and in series [8] was more than 50 µM in each case. The half-inhibitory concentration (IC50) in series [3] is more than 1 µM. The Activity in series [7] stood at 90%.

With `COC(=O)NCCCC(=O)NCCc1ccccc1`, the concentration for 50% growth inhibition (GI50) at 70 h in series [1] was more than 50 µM. Moreover, the 50% growth inhibitory concentration (GI50) in series [2], in series [4], in series [5], in series [6] and in series [8] was more than 50 µM each time. Besides, the half-maximal inhibitory concentration (IC50) in series [3] was more than 1 µM. In addition, the Activity in series [7] is recorded as 81%.

Take `O=C(CCCNC(=S)N1CCCC1=O)NCCc1ccccc1`: the GI50 at 70 h in series [1] is more than 50 µM. Moreover, the GI50 in series [2], in series [4], in series [5], in series [6] and in series [8] was more than 50 µM each time. For the same compound, the IC50 in series [3] is more than 1 µM. In addition, the Activity in series [7] is 94%.

Consider `CCOC(=O)NCCCC(=O)NCCc1cccc(Cl)c1`, for which the GI50 at 70 h in series [1] was more than 50 µM. In addition, the GI50 in series [2], in series [4], in series [5], in series [6] and in series [8] was more than 50 µM each time. In series [3], the IC50 is more than 1 µM. Also, in series [7], the Activity is 75%.

Regarding `CCOC(=O)NCCCCC(=O)NCc1ccccc1`, in series [1], the concentration for 50% growth inhibition (GI50) at 70 h is more than 50 µM. Further, the concentration for 50% growth inhibition (GI50) in series [2], in series [4], in series [5], in series [6] and in series [8] was more than 50 µM each time. Besides, in series [3], the IC50 was more than 1 µM. The Activity in series [7] was 93%.

Regarding `C#CCOC(=O)NCCCC(=O)NCCc1ccccc1`, the concentration for 50% growth inhibition (GI50) at 70 h in series [1] was more than 50 µM. In addition, the GI50 in series [2], in series [4], in series [5], in series [6] and in series [8] was more than 50 µM each time. Besides, the 50% inhibitory concentration (IC50) in series [3] was more than 1 µM. Moreover, in series [7], the Activity stood at 105%.

`CCOC(=O)NCCCCCC(=O)NCCc1ccccc1`: in series [1], the GI50 at 70 h was more than 50 µM. Besides, the GI50 in series [2], in series [4], in series [5], in series [6] and in series [8] was more than 50 µM throughout. Moreover, the IC50 in series [3] is more than 1 µM. Besides, in series [7], the Activity is 98%.

`CCCC(=O)NCCCC(=O)NCCc1ccccc1`: the concentration for 50% growth inhibition (GI50) at 70 h in series [1] was more than 50 µM. Besides, the GI50 in series [2], in series [4], in series [5], in series [6] and in series [8] was more than 50 µM throughout. For the same compound, the IC50 in series [3] was more than 1 µM. Also, the Activity in series [7] was 101%.

For `CCOC(=O)NCCCCC(=O)NCCc1ccccc1`, in series [1], the GI50 at 70 h was more than 50 µM. Moreover, the GI50 in series [2], in series [4], in series [5], in series [6] and in series [8] was more than 50 µM throughout. Further, the IC50 in series [3] is more than 1 µM. Further, the Activity in series [7] was 83%.

On to `CCOC(=O)NCCCC(=O)Nc1ccc(CO[Si](C)(C)C(C)(C)C)cc1`, for which the GI50 at 70 h in series [1] is more than 50 µM. Besides, the 50% growth inhibitory concentration (GI50) is more than 50 µM in series [2]; 23.7 µM in series [4]; more than 50 µM in series [5]; more than 50 µM in series [6]; more than 50 µM in series [8]. The IC50 in series [3] was more than 1 µM. Also, the Activity in series [7] is 126%.

In the case of `CCNC(=O)NCCCC(=O)NCCc1ccccc1`, the GI50 at 70 h in series [1] was more than 50 µM. The 50% growth inhibitory concentration (GI50) in series [2], in series [4], in series [5], in series [6] and in series [8] was more than 50 µM in each case. The IC50 in series [3] was more than 1 µM. For the same compound, the Activity in series [7] was determined as 106%.

For `CCOC(=S)NCCCC(=O)NCCc1ccccc1`, in series [1], the GI50 at 70 h is more than 50 µM. Moreover, the GI50 in series [2], in series [4], in series [5], in series [6] and in series [8] was more than 50 µM each time. In addition, the IC50 in series [3] was more than 1 µM. The Activity in series [7] is reported as 105%.

As to `CCOC(=O)NCCC(=O)NCCc1ccccc1`, the GI50 at 70 h in series [1] is more than 50 µM. Further, the GI50 in series [2], in series [4], in series [5], in series [6] and in series [8] was more than 50 µM each time. Moreover, in series [3], the 50% inhibitory concentration (IC50) was more than 1 µM. Besides, in series [7], the Activity is reported as 91%.

As to `CCOC(=O)NCCC(=O)NCCCCc1ccccc1`, the GI50 at 70 h in series [1] was more than 50 µM. Further, the GI50 in series [2], in series [4], in series [5], in series [6] and in series [8] was more than 50 µM throughout. The half-inhibitory concentration (IC50) in series [3] is more than 1 µM. The Activity in series [7] is reported as 83%.

With `CCOC(=O)NCC(=O)NCCCCc1ccccc1`, the concentration for 50% growth inhibition (GI50) at 70 h in series [1] was more than 50 µM. Moreover, the GI50 in series [2], in series [4], in series [5], in series [6] and in series [8] was more than 50 µM in each case. For the same compound, the half-inhibitory concentration (IC50) in series [3] was more than 1 µM. Also, the Activity in series [7] was determined as 81%.

As to `CCOC(=O)NCCCC(=O)N[C@@H](Cc1ccccc1)C(=O)OC`, the GI50 at 70 h in series [1] is more than 50 µM. Moreover, the GI50 in series [2], in series [4], in series [5], in series [6] and in series [8] was more than 50 µM in each case. Also, the half-maximal inhibitory concentration (IC50) in series [3] was more than 1 µM. The Activity in series [7] was 90%.

For the compound `O=C(CCCNC(=O)OCCF)NCCc1ccccc1`, the GI50 at 70 h in series [1] is more than 50 µM. The GI50 in series [2], in series [4], in series [5], in series [6] and in series [8] was more than 50 µM throughout. Further, in series [3], the IC50 is more than 1 µM. The Activity in series [7] is listed as 92%.

Take `CC(C)(C)CC(=O)NCCCC(=O)NCCc1ccccc1`: the GI50 at 70 h in series [1] is more than 50 µM. The concentration for 50% growth inhibition (GI50) in series [2], in series [4], in series [5], in series [6] and in series [8] was more than 50 µM throughout. Also, the half-maximal inhibitory concentration (IC50) in series [3] was more than 1 µM. In addition, the Activity in series [7] is 73%.
